Active and inactive are the calls of the source. The calls are words filed in the database; no cut-off is given here.

The test system of one experiment is Nucleic Acid. In words: cleavage of Escherichia coli DNA by agarose gel electrophoresis. The class given is nucleic-acid assay. Put shortly:
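Genomic DNA from E. coli grown 24 h at 37 °C in nutrient broth, isolated by SDS lysis, phenol and chloroform:isoamyl alcohol extraction, ethanol precipitation. Samples (1 mg/ml stock in DMF) added to DNA, incubated 2 h at 37 °C, mixed 1:1 with bromophenol blue, run on agarose gel in TAE beside DNA marker, 50 V for 30 min.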

The test system of experiment [1] is Radical scavenging activity. The experiment is described as follows: Antioxidant activity assessed as DPPH radical scavenging activity. The class given is functional. In short, it runs like this:
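DPPH method: 10, 50 and 100 µg sample or BHA brought to 100 µl with MeOH, plus 5 mL 0.1 mM methanolic DPPH, shaken, left 20 min at 27 °C; absorbance at 517 nm versus control lacking sample. % scavenging = [(control OD − sample OD)/control OD] × 100.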

Experiment [2] in a line: Antioxidant activity assessed as equivalence of ascorbic acid. The class given is functional. In short, it runs like this:
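Phosphomolybdenum total antioxidant capacity: 10, 50 and 500 µg sample mixed with 1.9 mL reagent (0.6 M sulfuric acid, 28 mM sodium phosphate, 4 mM ammonium molybdate), heated 95 °C for 90 min, cooled; absorbance at 695 nm against blank. Expressed as ascorbic acid equivalents from an ascorbic acid standard graph.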

Experiment [3] can be described thus: Antioxidant activity assessed as ferric reduction. The format is functional. Put shortly: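 Reducing power: sample with 200 mmol/L sodium phosphate buffer (pH 6.6) and 2.5 mL 1% potassium ferricyanide, held 50 °C for 20 min, then 2.5 mL 10% (w/v) trichloroacetic acid added.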

Turning to `O=C1NC(=O)C(=C(/C=C/c2c(-c3ccccc3)[nH]c3ccc(Cl)cc23)c2ccccc2)C(=O)N1`, the result (in the experiment with Nucleic Acid; in experiment [1]) was Active.

Turning to `O=C1NC(=O)C(=C(/C=C/c2c[nH]c3ccccc23)c2ccc(Cl)cc2)C(=O)N1`, the result (in the experiment with Nucleic Acid; in experiment [2]; in experiment [3]) was Active.

Consider `Cc1ccc(C(/C=C/c2c(-c3ccccc3)[nH]c3ccc(C)cc23)=C2C(=O)NC(=O)NC2=O)cc1`, for which the outcome in the experiment on Nucleic Acid was Active.

In the case of `Cc1ccc(C(/C=C/c2c(-c3ccccc3)[nH]c3ccc(Cl)cc23)=C2C(=O)NC(=O)NC2=O)cc1`, the result (in the experiment on Nucleic Acid; in experiment [1]) was Active.

As to `O=C1NC(=O)C(=C(/C=C/c2c[nH]c3ccccc23)c2ccccc2)C(=O)N1`, the outcome (with Nucleic Acid; in experiment [2]; in experiment [3]) was Active.

As for `Cc1ccc(C(/C=C/c2c[nH]c3ccccc23)=C2C(=O)NC(=O)NC2=O)cc1`, the outcome (in the experiment with Nucleic Acid; in experiment [2]; in experiment [3]) was Active.

As for `Cc1ccc2[nH]c(-c3ccccc3)c(/C=C/C(=C3C(=O)NC(=O)NC3=O)c3ccc(Cl)cc3)c2c1`, the result with Nucleic Acid was Active.

Consider `O=C1NC(=O)C(=C(/C=C/c2c(-c3ccccc3)[nH]c3ccc(Cl)cc23)c2ccc(Cl)cc2)C(=O)N1`, for which the outcome (in the experiment on Nucleic Acid; in experiment [1]) was Active.

As for `Cc1ccc2[nH]c(-c3ccccc3)c(/C=C/C(=C3C(=O)NC(=O)NC3=O)c3ccccc3)c2c1`, in the experiment with Nucleic Acid, the result was Active.

The record behind these values is ChEMBL document CHEMBL1240445, “Synthesis, antioxidant and DNA cleavage activities of novel indole derivatives” (Eur J Med Chem, 2010).
